# Measured values pooled from the literature.
# Compare with care: the assays were run in different laboratories.
# Route: oral
Compound,test system,conditions,concentration
COc1cccc(-c2n[nH]c(SCc3ccccn3)n2)c1OC,"male Sprague-Dawley rat, plasma","10 mg/kg, 30 min, single dose",21400 ng/mL
CCOC(=O)[C@@]12C[C@@H]1[C@@H](n1ccc3c(NC)nc(C#Cc4ccc(Cl)s4)nc31)[C@H](O)[C@@H]2O,"male Sprague-Dawley rat, plasma","10 mg/kg, 4 h",23.5 ng/mL
CCc1cc(-c2noc(-c3cc(OC)nc(C4CCCC4)c3)n2)cc(C)c1OC[C@@H](O)CO,"Wistar rat, plasma","0.3 mg/kg, 6 h, single dose",12.7 ng/mL
COc1nc(-c2cc(C)c(N[C@@H](C)c3cc(F)cc(F)c3)nn2)ccc1-n1cnc(C)c1,"male Sprague-Dawley rat, CSF","25 mg/kg, 4 h, multiple doses, once daily",76.6 ng/mL
Cc1noc(C)c1Cn1cc(N2C(=O)N(Cc3cccc(O)c3)C(C)(C)C2=O)cn1,"male Sprague-Dawley rat, plasma","100 mg/kg, 30 min, single dose",2.6 ng/mL
Cc1ccc(-c2cc(C(F)(F)F)nn2-c2ccc(S(N)(=O)=O)cc2)cc1,"male Sprague-Dawley rat, plasma","20 mg/kg, 4 h",1500 nM
COc1ccc2c(=O)n(C)c(-c3ccccc3)nc2c1,"male Sprague-Dawley rat, brain","30 mg/kg, 30 min, single dose",20.4 ng/g
Cc1noc(C)c1Cn1cc(N2C(=O)CN(Cc3cccc(O)c3)C2=O)cn1,"male Sprague-Dawley rat, plasma","30 mg/kg, 2 h",16.5 ng/mL
